One data set has as its system HepG2 cells. Nature of the data set: DiI-LDL uptake assay. The data set is classed as cell-based, human. The conditions noted are these: 5 μmol/L, 24 h, then 20 μg/mL DiI-LDL 4 h, fold of vehicle. The essentials: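 Washes: PBS/0.4% albumin ×2, PBS ×3. Isopropanol extraction 20 min RT; fluorescence ex 520/em 570 nm; residual cells lysed in 0.5 mol/L NaOH for protein determination.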

The subject of data set [1] is PCSK9 mRNA. The conditions noted are these: read-out: IC50 of decreasing PCSK9 mRNA level; cited from earlier work.
For data set [2] the following is noted: 32 hypercholesterolemic patients, 3 months of treatment; cited from earlier work.
The conditions of data set [3]: cited from earlier work.
Data set [4] has as its target beta-1 adrenergic receptor (Homo sapiens, UniProt P08588). Kind of data set: Calcium mobilization assay, β1 adrenergic receptor antagonist activity. Particulars: HEK293 β1-AR/Gα16 cells. It counts as cell-based. The essentials:
(§1)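 HEK293 cells stably co-expressing the receptor and Gα16 were seeded in 96-well plates and grown 24 h. Cells were loaded with 2 μmol/L Fluo-4 AM in HBSS (pH 7.4, BSA 5 g/L, sulfinpyrazone 250 μmol/L) at 37 °C for 45 min. Test compound was added for 10 min at RT, then the respective agonist. Calcium signal was read at ex 485/em 525 nm. IC50 came from nonlinear-regression dose–response curves.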

For another data set, the target named is dopamine D1 (Homo sapiens, UniProt P21728). Kind of data set: Calcium mobilization assay, dopamine D1 antagonist activity. It counts as cell-based. The conditions noted are these: HEK293 D1/Gα16 cells. The essentials:
as §1
For orientation: Calcium flux is commonly read through the fluorescence of an indicator in the cells.

A further data set has as its target dopamine D2 (Homo sapiens, UniProt P14416). Kind of data set: Calcium mobilization assay, dopamine D2 antagonist activity. The data set is classed as cell-based. Particulars: HEK293 D2/Gα16 cells. The method, boiled down: as §1
Data set [5] deals with serotonin 5-HT1B receptor (Homo sapiens, UniProt P28222). Kind of data set: Whole-cell binding assay, 5-HT1B. The essentials:
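CHO-K1 cells stably expressing 5-HT1B were seeded at 3 × 10⁴ cells/well and assayed 24 h later. Cells were incubated overnight at 4 °C with 1 nmol/L ³H-GR125743 or ³H-mesulergine plus unlabeled test compound (1.28 nmol/L–100 μmol/L). They were then washed with ice-cold PBS and lysed (PBS, 20 mmol/L Tris-HCl, 1% Triton X-100, pH 7.4). Bound radioactivity was scintillation-counted, and IC50 came from nonlinear regression.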

Data set [6] in a line: Pharmacokinetic profiles in male hamsters. It counts as in vivo. The conditions noted are these: hamster, serum. The method, boiled down:
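Male hamsters, n = 3 per group, received test compound either at 20 mg/kg by oral gavage in 0.5% CMC-Na or at 10 mg/kg i.v. in 5% DMSO/10% cremophor EL/85% saline. Blood was drawn at 0, 0.5, 1, 2, 4, 6, 8, 10, 12 and 24 h, and serum was separated at 4000×g for 10 min. Serum levels were measured by LC/MS/MS. Parameters are averages of three runs.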

A short description of data set [7]: In vivo cholesterol-lowering assay in HFD-induced hyperlipidemic hamsters. Further details: species or system Syrian hamster. The conditions noted are these: 21 days, vs HFD control. The essentials:
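Male Syrian hamsters (100–120 g) were acclimatized 7 days, then fed a high-fat diet (0.5% cholesterol) for 1 week. They were randomized to groups of n = 7. Test compound (30 mg/kg) or fenofibrate positive control (100 mg/kg) was given by daily oral gavage for 21 days; controls received 0.5% CMC-Na vehicle. After a 15 h fast, serum was taken under anesthesia and TC and LDL-C were measured by kit. Mean ± SEM.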

The test system of another data set is LDLR. Kind of data set: Western blot analysis of LDLR expression in HepG2 cells. It counts as cell-based, human. Particulars: 5 μmol/L, 24 h.
The next data set has as its target hERG channel (Homo sapiens, UniProt Q12809). Kind of data set: hERG testing. It counts as cell-based. The essentials: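 FluxOR thallium-flux assay in CHO-hERG-ZG cells kept under G418 and hygromycin B (100 μg/mL each). Cells were plated and held 30 min at RT in the dark, then 16–18 h at 37 °C. Dye loading ran 90 min at RT in the dark, then the medium was swapped for assay buffer and compound added for 20 min at RT in the dark. Fluorescence was recorded every 2 s to 10 s; stimulus buffer was added at 10 s, then recording continued every 1 s to 180 s.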
(In general: The hERG channel carries a current that helps repolarise heart muscle cells.)

The test system of another data set is PCSK9. Kind of data set: PCSK9 ELISA in HepG2 cells. The conditions noted are these: read-out: IC50 of PCSK9 protein expression, 24 h. The data set is classed as cell-based, human. (An ELISA detects its analyte on a solid surface through an enzyme-linked reagent.)
Data set [8] concerns PCSK9 mRNA. Kind of data set: Real-time PCR of PCSK9 mRNA in HepG2 cells. The data set is classed as cell-based. Particulars: Homo sapiens, HepG2, 24 h, read-out: IC50 of PCSK9 mRNA expression.

The structures appear in SMILES notation. Like-named read-outs stand apart in the source and are kept apart here. A value given as a limit tells only on which side of the number the result lay.

dopamine D2, sequence (P14416 whole entry): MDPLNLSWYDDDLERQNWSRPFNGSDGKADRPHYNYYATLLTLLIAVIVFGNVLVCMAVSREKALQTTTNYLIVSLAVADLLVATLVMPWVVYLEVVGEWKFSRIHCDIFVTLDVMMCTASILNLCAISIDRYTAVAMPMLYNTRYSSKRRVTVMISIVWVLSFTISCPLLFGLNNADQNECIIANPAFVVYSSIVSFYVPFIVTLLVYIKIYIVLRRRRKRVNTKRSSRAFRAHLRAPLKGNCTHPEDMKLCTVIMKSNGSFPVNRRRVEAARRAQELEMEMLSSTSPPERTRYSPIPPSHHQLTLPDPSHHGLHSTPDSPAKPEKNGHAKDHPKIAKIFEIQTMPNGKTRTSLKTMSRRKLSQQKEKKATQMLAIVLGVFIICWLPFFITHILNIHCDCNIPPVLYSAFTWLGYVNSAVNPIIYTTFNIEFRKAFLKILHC
serotonin 5-HT1B receptor, sequence (P28222 whole entry): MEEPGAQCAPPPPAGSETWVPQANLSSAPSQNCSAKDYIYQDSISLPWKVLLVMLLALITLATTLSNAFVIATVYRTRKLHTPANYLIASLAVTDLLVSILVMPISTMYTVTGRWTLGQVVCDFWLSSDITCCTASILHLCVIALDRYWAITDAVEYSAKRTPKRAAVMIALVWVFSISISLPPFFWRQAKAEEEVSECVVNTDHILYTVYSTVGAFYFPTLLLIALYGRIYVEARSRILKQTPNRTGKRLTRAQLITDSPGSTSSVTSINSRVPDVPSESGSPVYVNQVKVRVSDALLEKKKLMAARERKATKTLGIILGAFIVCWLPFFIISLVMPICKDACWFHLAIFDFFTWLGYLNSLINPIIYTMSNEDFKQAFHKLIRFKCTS
beta-1 adrenergic receptor, sequence (P08588 whole entry, species assumed): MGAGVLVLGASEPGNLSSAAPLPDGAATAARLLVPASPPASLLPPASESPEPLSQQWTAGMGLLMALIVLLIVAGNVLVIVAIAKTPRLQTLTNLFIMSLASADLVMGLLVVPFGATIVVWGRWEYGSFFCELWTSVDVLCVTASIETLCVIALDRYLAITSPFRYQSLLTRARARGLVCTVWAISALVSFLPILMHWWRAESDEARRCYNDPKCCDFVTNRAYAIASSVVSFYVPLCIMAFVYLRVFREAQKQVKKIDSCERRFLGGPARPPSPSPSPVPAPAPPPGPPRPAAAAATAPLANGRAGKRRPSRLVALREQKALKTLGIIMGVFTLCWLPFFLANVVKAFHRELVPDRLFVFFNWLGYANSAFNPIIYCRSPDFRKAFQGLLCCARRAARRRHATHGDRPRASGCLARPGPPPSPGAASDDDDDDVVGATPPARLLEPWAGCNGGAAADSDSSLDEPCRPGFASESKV
dopamine D1, sequence (P21728 whole entry): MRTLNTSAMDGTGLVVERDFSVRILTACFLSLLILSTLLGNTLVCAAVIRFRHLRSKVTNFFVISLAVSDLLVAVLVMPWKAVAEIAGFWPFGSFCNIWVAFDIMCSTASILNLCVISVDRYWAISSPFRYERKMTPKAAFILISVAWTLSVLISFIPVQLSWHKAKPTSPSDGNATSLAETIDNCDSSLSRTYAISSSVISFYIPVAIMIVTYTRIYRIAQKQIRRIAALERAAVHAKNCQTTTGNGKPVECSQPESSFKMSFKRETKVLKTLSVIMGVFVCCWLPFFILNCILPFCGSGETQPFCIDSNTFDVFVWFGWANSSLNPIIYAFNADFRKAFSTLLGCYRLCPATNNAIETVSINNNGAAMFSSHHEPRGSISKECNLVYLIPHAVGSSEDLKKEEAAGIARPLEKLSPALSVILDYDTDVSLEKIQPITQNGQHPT
hERG channel, sequence (Q12809 whole entry): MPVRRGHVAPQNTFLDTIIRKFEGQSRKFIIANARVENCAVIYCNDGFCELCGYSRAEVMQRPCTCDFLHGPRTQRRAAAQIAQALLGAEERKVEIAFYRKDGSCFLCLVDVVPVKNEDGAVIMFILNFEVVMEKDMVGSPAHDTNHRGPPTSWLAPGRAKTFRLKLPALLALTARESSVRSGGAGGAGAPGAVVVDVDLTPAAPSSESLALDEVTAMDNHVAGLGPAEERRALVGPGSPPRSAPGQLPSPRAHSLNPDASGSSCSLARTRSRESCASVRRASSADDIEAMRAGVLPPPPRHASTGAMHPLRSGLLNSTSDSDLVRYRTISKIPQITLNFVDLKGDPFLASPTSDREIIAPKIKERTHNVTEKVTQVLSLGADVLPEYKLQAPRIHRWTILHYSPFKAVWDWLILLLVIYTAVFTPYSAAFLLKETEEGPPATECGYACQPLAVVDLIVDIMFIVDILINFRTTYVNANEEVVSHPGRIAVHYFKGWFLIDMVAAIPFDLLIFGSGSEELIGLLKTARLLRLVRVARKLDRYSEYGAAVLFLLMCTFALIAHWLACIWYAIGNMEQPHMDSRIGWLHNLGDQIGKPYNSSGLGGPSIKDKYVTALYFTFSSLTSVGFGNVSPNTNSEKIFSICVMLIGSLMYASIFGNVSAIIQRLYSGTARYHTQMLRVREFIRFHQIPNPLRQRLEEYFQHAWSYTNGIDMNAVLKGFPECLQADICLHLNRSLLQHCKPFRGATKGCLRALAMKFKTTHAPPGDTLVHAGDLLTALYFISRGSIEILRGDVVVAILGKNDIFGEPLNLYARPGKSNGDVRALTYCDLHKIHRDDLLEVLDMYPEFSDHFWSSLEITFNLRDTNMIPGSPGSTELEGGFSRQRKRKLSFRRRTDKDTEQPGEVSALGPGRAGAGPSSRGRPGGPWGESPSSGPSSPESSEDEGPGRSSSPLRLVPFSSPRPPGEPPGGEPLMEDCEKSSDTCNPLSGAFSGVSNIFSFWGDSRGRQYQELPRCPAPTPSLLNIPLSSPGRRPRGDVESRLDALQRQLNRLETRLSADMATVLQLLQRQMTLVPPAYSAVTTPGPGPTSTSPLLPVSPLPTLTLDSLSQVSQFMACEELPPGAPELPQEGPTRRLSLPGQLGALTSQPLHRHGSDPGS

For the compound `COc1ccc2cc3[n+](cc2c1OC)CCc1cc2c(cc1-3)OCO2` [Berberine], the “DiI-LDL uptake rate (compared to vehicle, mean±SEM)” value in the data set with HepG2 cells is on record as 1.38±0.03. For the same compound, in the data set on PCSK9 mRNA [1], the IC50 was 8.04 µM. Further, in data set [2], the “reduction of LDL-C” value was 25% and the “reduction of serum total cholesterol (TC)” value is on record as 29%. In data set [3], the “bioavailability (F)” value is reported as below 1% and the oral bioavailability is around 0%.

Regarding `COc1cc2c(cc1OCc1ccccc1F)C1Cc3c(n(CO)c4ccccc34)CN1CC2` (centres unmarked) [Compound 8, (2-((2-Fluorobenzyl)oxy)-3-methoxy-5,6,14,14a-tetrahydroindolo[3′,2′:4,5]pyrido[2,1-a]isoquinolin-9(8H)-yl)methanol], the “DiI-LDL uptake rate (compared to vehicle, mean±SEM)” value with HepG2 cells is 1.04±0.04. Besides, the IC50 in data set [4] is above 100 µM; at dopamine D1, 5.56 ± 0.08 µM; on dopamine D2 it was 17.9 ± 0.86 µM; in [5], 47.2 ± 1.22 µM.

On to `COc1ccc2c(c1)c1c(n2CO)CN2CCc3cc(OC)c(OCc4ccc(F)cc4)cc3C2C1` (centres unmarked) [Compound 18, (2-((4-Fluorobenzyl)oxy)-3,12-dimethoxy-5,6,14,14a-tetrahydroindolo[3′,2′:4,5]pyrido[2,1-a]isoquinolin-9(8H)-yl)methanol], for which the IC50 is around 100 µM in data set [4], 1.71 ± 0.1 µM at dopamine D1, above 100 µM on dopamine D2 and above 100 µM in data set [5].

Turning to `COc1ccc2c(c1)c1c(n2CO)CN2CCc3cc(OC)c(OCC(F)(F)F)cc3C2C1` (centres unmarked) [Compound 21, (3,12-Dimethoxy-2-(2,2,2-trifluoroethoxy)-5,6,14,14a-tetrahydroindolo[3′,2′:4,5]pyrido[2,1-a]isoquinolin-9(8H)-yl)methanol], the “DiI-LDL uptake rate (compared to vehicle, mean±SEM)” value in the data set with HepG2 cells is on record as 1.45±0.04^∗∗. The IC50 in data set [4] was around 100 µM; on dopamine D1, 2.35 ± 0.07 µM; on dopamine D2, around 50 µM; in data set [5], above 100 µM.

Take `COc1ccc2c(c1)c1c(n2CO)CN2CCc3cc(OCc4ccccc4)c(OC)cc3C2C1` (centres unmarked) [Compound 22, (3-(Benzyloxy)-2,12-dimethoxy-5,6,14,14a-tetrahydroindolo[3′,2′:4,5]pyrido[2,1-a]isoquinolin-9(8H)-yl)methanol]: the IC50 in [4] was at least 100 µM; at dopamine D1, around 100 µM; at dopamine D2, at least 100 µM; in data set [5], 13.4 ± 0.51 µM; on hERG channel, 7.99 µM; with PCSK9, 1.34 µM. In addition, in the data set with PCSK9 mRNA [8], the IC50 was determined as 1.1 µM. Also, the AUC(0-inf) worked out at 2090 ng·h/mL in data set [6] (iv, 10 mg/kg) and 1000 ng·h/mL in data set [6] (po, 20 mg/kg). Besides, the MRT worked out at 4.13 h in data set [6] (iv, 10 mg/kg) and 10.3 h in [6] (po, 20 mg/kg). The clearance in data set [6] (iv, 10 mg/kg) is 84.1 mL/min/kg. Further, the half-life was 3.61 h in [6] (iv, 10 mg/kg) and 6.35 h in data set [6] (po, 20 mg/kg). Further, the bioavailability in [6] (oral, 20 mg/kg) worked out at 21.9%. Besides, the Cmax in [6] (po, 20 mg/kg) worked out at 169 ng/mL. Besides, the “reduction in serum LDL-C” value in data set [7] (30 mg/kg oral gavage daily) is recorded as 41.4%. The “reduction in serum TC” value in data set [7] (30 mg/kg oral gavage daily) was found to be 36.7%. The “LDLR expression compared to DMSO” value in the data set with LDLR worked out at 2.06 fold.

Consider `CC(C)OC(=O)C(C)(C)Oc1ccc(C(=O)c2ccc(Cl)cc2)cc1` [fenofibrate, reference compound], for which, in data set [7] (p.o. 100 mg/kg daily), the “decrease of serum LDL-C” value is reported as 79.4% and the “decrease of serum TC” value came to 71.3%.

Usually IC50 stands for the point on the concentration scale where inhibition reaches its midpoint. Broadly, the AUC(0-inf) is total exposure, with the tail of the curve extrapolated. A low value points to less exposure. The term MRT denotes the average time that molecules of a dose stay in the body. In general, clearance refers to a measure of how efficiently the substance is removed, as volume per time. High values mean a high capacity for elimination, low ones a low capacity for elimination. Usually half-life stands for the time in which the quantity being followed falls by half. Low readings indicate rapid decline, high ones slow decline. As usually defined, the bioavailability is the share of a dose that reaches the circulation, judged against a reference dose that is usually intravenous. Higher therefore signals good availability. Broadly, the Cmax is the maximum level reached in the sampled fluid or tissue.

The record behind these values is paper PMC6900552 (Acta Pharmaceutica Sinica. B, 2019).
